The labels stand for the following.
B1: tRNA (parent)
chain: GUUCCGUUGGCGUAAUGGUAACGCGUCUCCCUCCUAAGGAGAAGACUGCGGGUUCGAGUCCCGUACGGAACG

This sample holds only a part of the variants without activity.

In the data set the parent is B1. The experiment in a line: yeast fitness relative to wild type (ratio to wild type); higher = fitter; tRNA-Arg(CCU), competitive growth, 37 C, YPD. An outline of the steps: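 Genotype frequency changes were the basis for Darwinian fitness relative to wild type. The frequencies came from 100-nucleotide paired-end sequencing of gene amplicons from the start population and each end population of pooled yeast strains with tRNA-Arg(CCU) gene variants at the native locus. Competition ran in YPD at 37°C for 24 hours in six replicates, genotypes needed ≥ 100 starting reads, and estimates < 0.5 were set to 0.5.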
For the variant C34G A45U G68C, the yeast fitness came out at 0.578.

Turning to C31A G68A, the yeast fitness stood at 0.694.

C5U U7A C33U A42C U64C A70G: the yeast fitness was ≤ 0.5. To U3C U7C U19A G23A C29G A45U C60G C61U A69G belongs ≤ 0.5. To G44A G56C A57U belongs 0.596; to A14U A43C C62U C66U, ≤ 0.5; to U3C A43C C61U, 0.707. With G39A C60G A70G the figure was ≤ 0.5; with A21G C30U, 0.97.

For the variant C27G A37U A43G, the yeast fitness is ≤ 0.5. To C4A G63A A65U belongs ≤ 0.5; to A40U G48C C55U C61G, 0.522; to C5U A20U C62A G67A A70G, 0.747.

As for G18C C31U A43U, the yeast fitness came out at 0.588. To A14G A15U G68U belongs ≤ 0.5; to G18C A57C, 0.627. For the variant G23A A43C, the yeast fitness was 0.826. With U2C C24U G44C A69U the figure was ≤ 0.5; with G44C G68U, 0.661. Regarding C11A C29G A65U G68A, the yeast fitness was ≤ 0.5. To G18C C22G A69C belongs ≤ 0.5.

Regarding G25A C60A C61G A65U, the yeast fitness was ≤ 0.5. With G23C G48A the figure was 0.668; with A40G C46G, 0.998.

As for U19A C30A A43G C49U C55A, the yeast fitness came out at 0.64.

With A21G C33U C60A, the yeast fitness was ≤ 0.5.

Turning to U3A U47A, the yeast fitness turned out to be 0.744. With A14G G56A the figure was 0.805. Regarding C5U C11U G17A C31G G68A, the yeast fitness is ≤ 0.5.

With C11G G38A C61G, the yeast fitness was ≤ 0.5. With A20G C34U G38A A43G the figure was ≤ 0.5. On to C33U A42G U59G, for which the yeast fitness was 0.504. With U32A A36C C60G the figure was ≤ 0.5; with A20G A57G C61U C62U A69G, ≤ 0.5; with A37U U53G A65U, ≤ 0.5. With G18C U19G C27U A43U the figure was ≤ 0.5. As for C11G C30U U35A U53G C62U, the yeast fitness was ≤ 0.5. For G23C A42U C49G A65U, the yeast fitness is ≤ 0.5.

Turning to C34U G41A C49G, the yeast fitness was found to be 0.535. To C4A C30U U54A belongs ≤ 0.5; to G10C A14U C62U A69C, ≤ 0.5. With C55G A57C the figure was 0.713; with C11A C22G U53C C66U, ≤ 0.5; with C46G G63A, 0.798.

Take U7A U8G C30G G63A: the yeast fitness is ≤ 0.5. To C5A A36G C46A belongs 0.562; to U13C A45C G50U, ≤ 0.5; to C5U G10A U54C A57G, ≤ 0.5. With G23A C30U A69G A70G the figure was ≤ 0.5.

For the variant U13G C31A A57U, the yeast fitness is ≤ 0.5. Consider A21G U35A, for which the yeast fitness came out at 0.674. With A20C C30A A37G U59A the figure was ≤ 0.5; with U7A G10A A15U G56A A69U, ≤ 0.5; with A20U A42C A69U, 0.564. With G10A A37G the figure was 0.551. For the variant G10A A37C, the yeast fitness is 0.741. With C34U A40G A43G C62A A69C the figure was ≤ 0.5. To U7G A36C G41A U53C belongs ≤ 0.5.

As for C11U A21U G50C U64C, the yeast fitness came out at 0.597. To G12A U13A G41C A45C belongs 0.546; to U2G G6C U54A, ≤ 0.5. To A40C C49G C60G belongs 0.532. For C33U A37U C61U, the yeast fitness was ≤ 0.5. To U47G A57U belongs ≤ 0.5. For C34A A42C C60G, the yeast fitness is ≤ 0.5. To U8A C61A G67A belongs 0.528. G12A G23A U35G A36G C46U A57U: the yeast fitness was ≤ 0.5. Regarding G12C A69G, the yeast fitness is 0.82. To U8A A14C C31A G41C G63U U64A belongs 0.776. To C22G A36C C55U C60A C62G A69U belongs 0.563.

Turning to G9C C55G, the yeast fitness amounted to 0.542.

Regarding C30A G38A, the yeast fitness worked out at 0.783.

As to U7G A15G C61U G67A, the yeast fitness was ≤ 0.5. On to C11U C29U C60G A70G, for which the yeast fitness was ≤ 0.5. C46A C66U: the yeast fitness came to 0.985. With U2C A69U the figure was 0.96; with C4U C27G A43U C55G, ≤ 0.5; with U3A C4U U7A C24U C46G A65G, ≤ 0.5. To A21U C29U A37U C66U belongs ≤ 0.5. With C4U G9C C61A A69C the figure was ≤ 0.5; with C29U G50C U53C A57U C61G, ≤ 0.5. As for C4U A45U, the yeast fitness was 0.968. To C30U C46A G68C belongs 0.704. For G25C C29A G52A G67A, the yeast fitness was ≤ 0.5.

In the case of A37U A42U G52C, the yeast fitness amounted to 0.575. To G18C belongs 0.659. Regarding U7A C29U A37C U53A C55U C60A, the yeast fitness was ≤ 0.5. To U16A A45G G58A belongs 0.591; to G6C G18C C22U, 0.548. For the variant C30U U32A A36U A37U C61A, the yeast fitness is ≤ 0.5. To U16G C31G A45U belongs 0.974; to G10A G23A A45G, ≤ 0.5; to C4U U19A G50A G68U, ≤ 0.5.

For U28G G38A A57C, the yeast fitness is ≤ 0.5. Regarding C31A C49U C61U, the yeast fitness is 0.663.

For the variant A43U G50A, the yeast fitness was 0.796. With A20C G25C C31U A43G G51A G67A, the yeast fitness came out at 0.583.

Turning to C24G C30G C31U U35A A36U G44A, the yeast fitness is 0.695. With A14G G25C G51C C60U G67A the figure was ≤ 0.5; with C4A G23A C33G G63C A65U, ≤ 0.5; with U8C C49A G51U U59G C62A, ≤ 0.5.

As to G6A A15G C30A A57G, the yeast fitness is ≤ 0.5. With A14G G23C C27A, the yeast fitness was ≤ 0.5. To A21C C55U A69C belongs ≤ 0.5; to C24U A69U A70C, 0.756. To U2A A43G belongs 0.988; to G6A C24A U53C A57C A65U, ≤ 0.5. To C5U A21C U54C A65U belongs 0.643; to A21C, 0.973; to A15U A43U, 0.826. Regarding A21G C24G A37U C49A, the yeast fitness is ≤ 0.5. To U3G G25A C61U belongs 0.733. To U13A A20G C24U U35C G58C belongs 0.632; to U8G C49G A57U, ≤ 0.5. Take G12C A20C C24A A36C G48C: the yeast fitness was ≤ 0.5. With C5U U7A A36U, the yeast fitness is ≤ 0.5. With G25C U32C A37G A69G A70G the figure was ≤ 0.5; with G10C A20C U28C A45G, ≤ 0.5.

As to C24G C33G A36C A37C A42C A45G A65U, the yeast fitness was ≤ 0.5. To C4A G63A belongs 0.938; to A45C G56C U64C, 0.555.

On to C4A A37C A70U, for which the yeast fitness is ≤ 0.5. To U3C A42C belongs 0.85; to C27U C30G A40G G51C U64C, ≤ 0.5. With C11U C22G A57U the figure was ≤ 0.5.

Regarding C11G C24A U28G G63A, the yeast fitness came to 0.586.

Consider C5G C55G A70U, for which the yeast fitness was ≤ 0.5. To U7G A14G A20G U35G A43G U59A belongs ≤ 0.5; to G6A U13A A40G A42G A57C C66U, 0.525. To A14U U19A C55A C61G belongs ≤ 0.5; to G25A C27G C29G C46A A65G C66U, ≤ 0.5. To A42C G68C A69U belongs ≤ 0.5; to C27U A40C, 0.809; to G50C C55A C60A, ≤ 0.5. Consider C5G C24U C33U C46A, for which the yeast fitness was ≤ 0.5.

On to C34U A45C C60A, for which the yeast fitness is ≤ 0.5.

For the variant U2A G10A C49A U53C C62G, the yeast fitness is ≤ 0.5. As to U28C C61G G68C, the yeast fitness is ≤ 0.5.

In the case of C4G C24A G39A A42U U47A C60G, the yeast fitness is ≤ 0.5. With A21C C31A C49U the figure was 0.734; with U3C G12A C29G C34U A36C G56C, ≤ 0.5; with G18C C27U C55G, 0.67.

With A15U C34U G41C A69G, the yeast fitness was ≤ 0.5. Consider U3A C11U C29A A42G, for which the yeast fitness turned out to be 0.629.

On to U13A C61U A65G, for which the yeast fitness was 0.71. For U35G A45U A57C, the yeast fitness was ≤ 0.5. To U2C U3A C24A C27U A42G G56C C66U belongs ≤ 0.5.

A14G G18A C30U: the yeast fitness amounted to 0.809. To G10A C33U A45U G48C U64A belongs ≤ 0.5; to C22A C30G, 0.636. To G10C C22A C24G U53A G56C C62U belongs ≤ 0.5; to C4U C49G G68A A70C, 0.606. With C27G A37G G38A the figure was ≤ 0.5; with C4A C5U G48C, ≤ 0.5; with G10C C24G C49G C55A, 0.683. With C29G A43C G67C, the yeast fitness stood at 0.654. To C11G C55U belongs ≤ 0.5.

With C31G C33U U54G C55A, the yeast fitness was ≤ 0.5. Consider C34G G68C, for which the yeast fitness came to 0.603. With A21G G23C the figure was 0.676; with A42G C49U C66A, ≤ 0.5; with A43G A45U G67U, 0.682. To G23C C30G A65C belongs ≤ 0.5; to C4G C33G A42U U47G U54A C61A, ≤ 0.5. With G10C U35G A69C the figure was ≤ 0.5; with G23C C60U, ≤ 0.5. For U35C G48A C55U A70G, the yeast fitness was found to be 0.56.

These data come from the RNAGym collection of RNA variant scans (doi:10.1126/science.aae0568).
